In ChEMBL document CHEMBL3797067, “Part 3: Notch-sparing γ-secretase inhibitors: SAR studies of 2-substituted aminopyridopyrimidinones” (Bioorg Med Chem Lett, 2016):
The source made the active and inactive calls. The calls are words filed in the database; no cut-off is given here.

Key:
[1] = biological target: T1, Gamma-secretase (Homo sapiens) (UniProt Q96BI3+Q9NZ42+Q8WW43+P49768+Q92542+P49810); experiment: Inhibition of human gamma-secretase assessed as inhibition of amyloid beta 40 production using recombinant APP C100FLAG as substrate at 100 uM after 4 hrs by ELISA relative to control; type: protein-complex assay
Method in brief: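 Purified human γ-secretase complex incubated with recombinant C100 FLAG substrate in 0.2% CHAPSO/HEPES, pH 7.5. Compound added from DMSO stock to a final 100 μM with 1% final DMSO. Reaction run 4 h at 37°C and stopped with 0.5% SDS. Aβ40 quantified by specific ELISA and expressed as percent inhibition versus DMSO control.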

[2] = biological target: T1, Gamma-secretase (Homo sapiens); experiment: Inhibition of human gamma-secretase assessed as inhibition of notch1 processing at 100 uM using N100Flag as substrate by western blot analysis; type: protein-complex assay
[3] = Lipophilicity, logD of the compound; type: physicochemical; settings: octanol/water
[4] = Protein binding in human plasma; type: ADME, cell-free; settings: read-out: PPB (converted)
[5] = Permeability of the compound from apical to basolateral side; type: ADME; settings: not told; read-out: permeability
[6] = Metabolic stability of the compound in rat liver microsomes assessed as parent compound remaining after 60 mins; type: ADME; settings: read-out: Stability
[7] = Metabolic stability of the compound in human liver microsomes assessed as parent compound remaining after 60 mins; type: ADME; settings: read-out: Stability
[8] = biological target: Gamma-secretase; experiment: Inhibition of gamma-secretase (unknown origin) assessed as inhibition of amyloid beta 42 production by cell-based assay; parameters: species or system Homo sapiens
[9] = biological target: T1, Gamma-secretase (Homo sapiens); experiment: Inhibition of gamma-secretase (unknown origin) assessed as inhibition of amyloid beta 42 production at 100 uM by cell-based assay

**Q.** For `Cn1c(=O)c(-c2c(Cl)cccc2Cl)cc2cnc(Nc3ccc(C(F)(F)F)cc3)nc21`, which inhibition [1] is on record?
**A.** The inhibition was 12%.

**Q.** For `Cn1c(=O)c(-c2c(Cl)cccc2Cl)cc2cnc(N3CCN(c4ncccn4)CC3)nc21`, which inhibition [1] is on record?
**A.** Its inhibition is 0%.

**Q.** For `CN(CCc1ccccc1)c1ncc2cc(-c3c(Cl)cccc3Cl)c(=O)n(C)c2n1`, which inhibition [1] is on record?
**A.** Its inhibition is 48%.

**Q.** What about the inhibition [2] of the same molecule?
**A.** Its inhibition is “inactive”.

**Q.** Which inhibition [1] does the source give for `CC(C)N(Cc1ccccc1)c1ncc2cc(-c3c(Cl)cccc3Cl)c(=O)n(C)c2n1` here?
**A.** Its inhibition is 90%.

**Q.** And the logD [3]?
**A.** The logD was greater than 4.

**Q.** What about the inhibition [2] of the same molecule?
**A.** The inhibition was “inactive”.

**Q.** What about the fraction unbound [4] of the same molecule?
**A.** Its fraction unbound is 0.057.

**Q.** What about the Papp A→B [5] of the same molecule?
**A.** The Papp A→B was 2.3 ×10⁻⁶ cm/s.

**Q.** What about the remaining at 1 h [6] of the same molecule?
**A.** The remaining at 1 h was 4%.

**Q.** And the remaining at 1 h [7]?
**A.** The remaining at 1 h was 72%.

**Q.** With `COc1ccc(Nc2ncc3cc(-c4c(Cl)cccc4Cl)c(=O)n(C)c3n2)cc1` as the molecule, how does the inhibition [1] read?
**A.** The inhibition was 47%.

**Q.** And the inhibition [2]?
**A.** Its inhibition is “inactive”.

**Q.** With `Cn1c(=O)c(-c2ccc(C(C)(C)C)cc2)cc2cnc(N3CCN(c4ccc(F)cc4)CC3)nc21` as the molecule, how does the inhibition [1] read?
**A.** Its inhibition is 2%.

**Q.** With `Cn1c(=O)c(-c2c(Cl)cccc2Cl)cc2cnc(Nc3ccccc3)nc21` as the molecule, how does the inhibition [1] read?
**A.** Its inhibition is 26%.

**Q.** Which inhibition [1] does the source give for `Cn1c(=O)c(-c2c(Cl)cccc2Cl)cc2cnc(N3CCN(c4ccc(F)cc4)CC3)nc21` here?
**A.** Its inhibition is 68%.

**Q.** What about the logD [3] of the same molecule?
**A.** Its logD is greater than 4.

**Q.** And the IC50 [8]?
**A.** The IC50 was 2.7 µM.

**Q.** And the inhibition [2]?
**A.** The inhibition was “inactive”.

**Q.** What about the fraction unbound [4] of the same molecule?
**A.** The fraction unbound was 0.011.

**Q.** And the Papp A→B [5]?
**A.** Its Papp A→B is 0.1 ×10⁻⁶ cm/s.

**Q.** And the remaining at 1 h [6]?
**A.** Its remaining at 1 h is 72%.

**Q.** What about the remaining at 1 h [7] of the same molecule?
**A.** Its remaining at 1 h is 74%.

**Q.** Which results are given for `Cn1c(=O)c(-c2ccccc2)cc2cnc(N3CCN(c4ccc(F)cc4)CC3)nc21`?
**A.** inhibition [1]: 14%; inhibition [2]: Active

**Q.** Which inhibition [1] does the source give for `Cn1c(=O)c(-c2ccc(Cl)cc2)cc2cnc(N3CCN(c4ccc(F)cc4)CC3)nc21` here?
**A.** Its inhibition is 0%.

**Q.** For `Cn1c(=O)c(-c2c(Cl)cccc2Cl)cc2cnc(N3CCN(c4ccccn4)CC3)nc21`, which inhibition [1] is on record?
**A.** Its inhibition is 0%.

**Q.** What does the source list for `CC(C)N(Cc1cc(F)cc(F)c1)c1ncc2cc(-c3c(Cl)cccc3Cl)c(=O)n(C)c2n1`?
**A.** inhibition [1]: 73%; inhibition [2]: Active

**Q.** With `Cn1c(=O)c(-c2c(Cl)cccc2Cl)cc2cnc(N3CCN(CC4CCCO4)CC3)nc21` (configuration not stated) as the molecule, how does the inhibition [1] read?
**A.** Its inhibition is 0%.

**Q.** Which inhibition [1] does the source give for `Cn1c(=O)c(-c2c(Cl)cccc2Cl)cc2cnc(NCc3ccccn3)nc21` here?
**A.** Its inhibition is 59%.

**Q.** And the inhibition [2]?
**A.** The inhibition was “inactive”.

**Q.** What does the source list for `CC(C)Nc1ncc2cc(-c3c(Cl)cccc3Cl)c(=O)n(C)c2n1`?
**A.** inhibition [1]: 0%; inhibition [2]: inactive

**Q.** Which results are given for `CSc1cccc(Nc2ncc3cc(-c4c(Cl)cccc4Cl)c(=O)n(C)c3n2)c1`?
**A.** inhibition [1]: 0%; inhibition [2]: inactive

**Q.** Which results are given for `Cn1c(=O)c(-c2c(Cl)cccc2Cl)cc2cnc(N3CCN(Oc4cccnc4)CC3)nc21`?
**A.** inhibition [1]: 0%; inhibition [9]: 0%

**Q.** Which inhibition [1] does the source give for `CCCCCCNc1ncc2cc(-c3c(Cl)cccc3Cl)c(=O)n(C)c2n1` here?
**A.** The inhibition was 53%.

**Q.** What about the inhibition [2] of the same molecule?
**A.** The inhibition was “Active”.

**Q.** Which results are given for `CSc1ccc(Nc2ncc3cc(-c4c(Cl)cccc4Cl)c(=O)n(C)c3n2)cc1`?
**A.** inhibition [1]: 47%; IC50 [8]: 26 µM; inhibition [2]: inactive

**Q.** With `CN1CCN(c2ncc3cc(-c4c(Cl)cccc4Cl)c(=O)n(C)c3n2)CC1` as the molecule, how does the inhibition [1] read?
**A.** Its inhibition is 0%.

**Q.** What about the inhibition [9] of the same molecule?
**A.** The inhibition was 7%.

**Q.** What about the inhibition [2] of the same molecule?
**A.** The inhibition was “inactive”.

**Q.** For `Cn1c(=O)ccc2cnc(N3CCN(c4ccc(F)cc4)CC3)nc21`, which inhibition [1] is on record?
**A.** The inhibition was 0%.

**Q.** With `CC(C)N(Cc1ccc(Cl)c(Cl)c1)c1ncc2cc(-c3c(Cl)cccc3Cl)c(=O)n(C)c2n1` as the molecule, how does the inhibition [1] read?
**A.** Its inhibition is 50%.

**Q.** What about the inhibition [2] of the same molecule?
**A.** The inhibition was “inactive”.

**Q.** For `Cn1c(=O)c(-c2c(Cl)cccc2Cl)cc2cnc(NCc3ccccc3)nc21`, which inhibition [1] is on record?
**A.** Its inhibition is 0%.

**Q.** Which inhibition [1] does the source give for `Cn1c(=O)c(-c2c(F)cccc2F)cc2cnc(N3CCN(c4ccc(F)cc4)CC3)nc21` here?
**A.** The inhibition was 20%.

**Q.** And the inhibition [2]?
**A.** Its inhibition is “Active”.
